Measured values: ChEMBL document CHEMBL1782040, “Exceptionally fast uptake and metabolism of cyanidin 3-glucoside by rat kidneys and liver” (J Nat Prod, 2011)
Blank lines part the entries; values can stand above or below the compound they belong to.

How the values were obtained:
Plasma [1] = assay: Drug uptake in Wistar rat plasma assessed as peonidin 3-glucoside level at 0.67 umol, iv after 0.25 mins by mass spectrometry analysis; assay type: ADME, organism-based; conditions: in vivo, 15 s
In short: (§1)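 Fasted, anaesthetized rats received the anthocyanin in saline as a 0.67 μmol iliac-vein bolus (76 μM in plasma). They were sacrificed at 15 s, 1, 5 or 15 min, and plasma, kidneys, liver, urine and bile were collected. Anthocyanins were methanol-extracted, SPE-cleaned and quantified by MS (tandem MS for trace metabolites), then corrected for recovery measured on spiked blood, homogenates and urine. Amounts assume 8.8 mL plasma, 2.4 g kidney and 7.0 g liver, with urine and bile volumes measured.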

Plasma [2] = assay: Drug uptake in Wistar rat plasma assessed as peonidin 3-glucoside level at 0.67 umol, iv after 1 min by mass spectrometry analysis; assay type: ADME, organism-based; conditions: in vivo; in short: as §1
Plasma [3] = assay: Drug uptake in Wistar rat plasma assessed as peonidin 3-glucoside level at 0.67 umol, iv after 15 mins by mass spectrometry analysis; assay type: ADME, organism-based; conditions: in vivo, 0.25 h; in short: as §1
Kidney [4] = assay: Drug uptake in Wistar rat kidney assessed as peonidin 3-glucoside level by assuming kidney mass was 2.4 gram at 0.67 umol, iv after 0.25 mins by mass spectrometry analysis; assay type: ADME, organism-based; conditions: in vivo, 15 s
In short: (§2)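 Cyanidin 3-glucoside in saline was given as one iliac-vein injection (0.67 μmol) to fasting, anaesthetized rats, which were killed at 15 s, 1, 5 or 15 min. Kidneys were homogenized, extracted in methanol, cleaned up by SPE and analysed by LC-MS/MS.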

Kidney [5] = assay: Drug uptake in Wistar rat kidney assessed as peonidin 3-glucoside level at 0.67 umol, iv after 0.25 mins by mass spectrometry analysis; assay type: ADME, organism-based; conditions: in vivo, 15 s, read-out: Drug uptake; in short: as §2
Kidney [6] = assay: Drug uptake in Wistar rat kidney assessed as peonidin 3-glucoside level by assuming kidney mass was 2.4 gram at 0.67 umol, iv after 1 min by mass spectrometry analysis; assay type: ADME, organism-based; conditions: in vivo; in short: as §2
Kidney [7] = assay: Drug uptake in Wistar rat kidney assessed as peonidin 3-glucoside level at 0.67 umol, iv after 1 min by mass spectrometry analysis; assay type: ADME, organism-based; conditions: in vivo, read-out: Drug uptake; in short: as §2
Kidney [8] = assay: Drug uptake in Wistar rat kidney assessed as peonidin 3-glucoside level by assuming kidney mass was 2.4 gram at 0.67 umol, iv after 5 mins by mass spectrometry analysis; assay type: ADME, organism-based; conditions: in vivo; in short: as §2
Kidney [9] = assay: Drug uptake in Wistar rat kidney assessed as peonidin 3-glucoside level at 0.67 umol, iv after 5 mins by mass spectrometry analysis; assay type: ADME, organism-based; conditions: in vivo, read-out: Drug uptake; in short: as §2
Kidney [10] = assay: Drug uptake in Wistar rat kidney assessed as peonidin 3-glucoside level by assuming kidney mass was 2.4 gram at 0.67 umol, iv after 15 mins by mass spectrometry analysis; assay type: ADME, organism-based; conditions: in vivo, 0.25 h; in short: as §2
Kidney [11] = assay: Drug uptake in Wistar rat kidney assessed as peonidin 3-glucoside level at 0.67 umol, iv after 15 mins by mass spectrometry analysis; assay type: ADME, organism-based; conditions: in vivo, 0.25 h, read-out: Drug uptake; in short: as §2
Liver [12] = assay: Drug uptake in Wistar rat liver assessed as peonidin 3-glucoside level by assuming liver mass was 7 grams at 0.67 umol, iv after 0.25 mins by mass spectrometry analysis; assay type: ADME, organism-based; conditions: in vivo, 15 s
In short: (§3)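 Fasting, anaesthetized rats received cyanidin 3-glucoside in saline into the iliac vein (0.67 μmol) and were killed at 15 s, 1, 5 or 15 min. Liver homogenates were methanol-extracted, cleaned up by SPE and quantified by LC-MS/MS.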

Liver [13] = assay: Drug uptake in Wistar rat liver assessed as peonidin 3-glucoside level at 0.67 umol, iv after 0.25 mins by mass spectrometry analysis; assay type: ADME, organism-based; conditions: in vivo, 15 s; in short: as §3
Liver [14] = assay: Drug uptake in Wistar rat liver assessed as peonidin 3-glucoside level by assuming liver mass was 7 grams at 0.67 umol, iv after 1 min by mass spectrometry analysis; assay type: ADME, organism-based; conditions: in vivo; in short: as §3
Liver [15] = assay: Drug uptake in Wistar rat liver assessed as peonidin 3-glucoside level at 0.67 umol, iv after 1 min by mass spectrometry analysis; assay type: ADME, organism-based; conditions: in vivo; in short: as §3
Liver [16] = assay: Drug uptake in Wistar rat liver assessed as peonidin 3-glucoside level by assuming liver mass was 7 grams at 0.67 umol, iv after 5 mins by mass spectrometry analysis; assay type: ADME, organism-based; conditions: in vivo; in short: as §3
Liver [17] = assay: Drug uptake in Wistar rat liver assessed as peonidin 3-glucoside level at 0.67 umol, iv after 5 mins by mass spectrometry analysis; assay type: ADME, organism-based; conditions: in vivo, read-out: Drug uptake; in short: as §3
Liver [18] = assay: Drug uptake in Wistar rat liver assessed as peonidin 3-glucoside level by assuming liver mass was 7 grams at 0.67 umol, iv after 15 mins by mass spectrometry analysis; assay type: ADME, organism-based; conditions: in vivo, 0.25 h; in short: as §3
Liver [19] = assay: Drug uptake in Wistar rat liver assessed as peonidin 3-glucoside level at 0.67 umol, iv after 15 mins by mass spectrometry analysis; assay type: ADME, organism-based; conditions: in vivo, 0.25 h; in short: as §3
[20] = Drug uptake in Wistar rat urine assessed as peonidin 3-glucoside level by assuming plasma volume was 8.8 mL at 0.67 umol, iv after 15 mins by mass spectrometry analysis; assay type: ADME, organism-based; conditions: in vivo, 0.25 h; in short: as §1
[21] = Drug uptake in Wistar rat urine assessed as peonidin 3-glucoside level at 0.67 umol, iv after 15 mins by mass spectrometry analysis; assay type: ADME, organism-based; conditions: in vivo, 0.25 h, read-out: Drug uptake; in short: as §1
[22] = Drug uptake in Wistar rat bile assessed as peonidin 3-glucoside level by assuming plasma volume was 8.8 mL at 0.67 umol, iv after 15 mins by mass spectrometry analysis; assay type: ADME, organism-based; conditions: in vivo, 0.25 h
[23] = Drug uptake in Wistar rat bile assessed as peonidin 3-glucoside level at 0.67 umol, iv after 15 mins by mass spectrometry analysis; assay type: ADME, organism-based; conditions: in vivo, 0.25 h, read-out: Drug uptake
In short: (§4)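 Cyanidin 3-glucoside in saline was injected into the iliac vein of fasting, anaesthetized rats (0.67 μmol; 76 μM in plasma). Urine and bile were collected to 15 min, and their volumes were measured. Anthocyanin levels were measured by LC-MS and corrected for recovery from spiked standards. Amounts are given per collected volume (n = 9 urine, n = 4 bile).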

[24] = Drug excretion in Wistar rat urine assessed as peonidin 3-glucoside level at 0.67 umol, iv after 15 mins by mass spectrometry analysis; assay type: ADME, organism-based; conditions: in vivo, 0.25 h; in short: as §4
[25] = Drug excretion in Wistar rat bile assessed as peonidin 3-glucoside level at 0.67 umol, iv after 15 mins by mass spectrometry analysis; assay type: ADME, organism-based; conditions: in vivo, 0.25 h; in short: as §4
Nucleic Acid [26] = assay: Ratio of drug uptake in urine to kidney in Wistar rat assessed as peonidin 3-glucoside level at 0.67 umol, iv after 15 mins by mass spectrometry analysis; assay type: ADME, organism-based; conditions: in vivo, 0.25 h
Nucleic Acid [27] = assay: Ratio of drug uptake in bile to liver in Wistar rat assessed as peonidin 3-glucoside level at 0.67 umol, iv after 15 mins by mass spectrometry analysis; assay type: ADME, organism-based; conditions: in vivo, 0.25 h
Plasma [28] = assay: Drug uptake in Wistar rat plasma assessed as petunidin 3-glucoside level at 0.67 umol, iv after 0.25 mins by tandem mass spectrometry; assay type: ADME, organism-based; conditions: in vivo, 15 s; in short: as §1
[29] = Drug excretion in Wistar rat urine assessed as petunidin 3-glucoside level at 0.67 umol, iv after 15 mins by mass spectrometry analysis; assay type: ADME, organism-based; conditions: in vivo, 0.25 h
Plasma [30] = assay: Drug uptake in Wistar rat plasma assessed as petunidin 3-glucoside level at 0.67 umol, iv after 1 min by tandem mass spectrometry; assay type: ADME, organism-based; conditions: in vivo; in short: as §1
Kidney [31] = assay: Drug uptake in Wistar rat kidney assessed as petunidin 3-glucoside level by assuming kidney mass was 2.4 gram at 0.67 umol, iv after 5 mins by tandem mass spectrometry; assay type: ADME, organism-based; conditions: in vivo; in short: as §2
Kidney [32] = assay: Drug uptake in Wistar rat kidney assessed as petunidin 3-glucoside level at 0.67 umol, iv after 5 mins by tandem mass spectrometry; assay type: ADME, organism-based; conditions: in vivo, read-out: Drug uptake
Kidney [33] = assay: Drug uptake in Wistar rat kidney assessed as petunidin 3-glucoside level by assuming kidney mass was 2.4 gram at 0.67 umol, iv after 15 mins by tandem mass spectrometry; assay type: ADME, organism-based; conditions: in vivo, 0.25 h; in short: as §2
Kidney [34] = assay: Drug uptake in Wistar rat kidney assessed as petunidin 3-glucoside level at 0.67 umol, iv after 15 mins by tandem mass spectrometry; assay type: ADME, organism-based; conditions: in vivo, 0.25 h, read-out: Drug uptake; in short: as §2
[35] = Ratio of drug uptake in urine to kidney in Wistar rat assessed as petunidin 3-glucoside level at 0.67 umol, iv after 15 mins by mass spectrometry analysis; conditions: in vivo, 0.25 h

- concentration (Plasma [1]): 1.2 µM
- concentration (Plasma [2]): 0.5 µM
- concentration (Plasma [3]): 0.6 µM
- Drug uptake (Kidney [4]): 46 nmol
- concentration (Kidney [5]): 19.2 µM
- Drug uptake (Kidney [6]): 99.5 nmol
- concentration (Kidney [7]): 41.5 µM
- Drug uptake (Kidney [8]): 38.8 nmol
- concentration (Kidney [9]): 16.1 µM
- Drug uptake (Kidney [10]): 49.2 nmol
- concentration (Kidney [11]): 20.5 µM
- Drug uptake (Liver [12]): 41.1 nmol
- Drug uptake (Liver [13]): 5.9 µM
- Drug uptake (Liver [14]): 80.4 nmol
- Drug uptake (Liver [15]): 11.5 µM
- Drug uptake (Liver [16]): 34.5 nmol
- concentration (Liver [17]): 4.9 µM
- Drug uptake (Liver [18]): 31.9 nmol
- Drug uptake (Liver [19]): 4.6 µM
- Drug uptake [20]: 98.7 nmol
- concentration [21]: 707 µM
- Drug uptake [22]: 58.5 nmol
- concentration [23]: 398 µM
- Activity [24]: 14.7%
- Activity [25]: 8.8%
- Ratio (Nucleic Acid [26]): 34.5
- Ratio (Nucleic Acid [27]): 86.5
Compound: COc1cc(-c2[o+]c3cc(O)cc(O)c3cc2O[C@@H]2O[C@H](CO)[C@@H](O)[C@H](O)[C@H]2O)ccc1O

- concentration (Plasma [28]): 0.002 µM
- Activity [29]: 0.1%
- concentration (Plasma [30]): 0.002 µM
- Drug uptake (Kidney [31]): 2210 pmol
- concentration (Kidney [32]): 0.879 µM
- Drug uptake (Kidney [33]): 2317 pmol
- concentration (Kidney [34]): 0.966 µM
- Ratio [35]: 4.5
Compound: COc1cc(-c2[o+]c3cc(O)cc(O)c3cc2O[C@@H]2O[C@H](CO)[C@@H](O)[C@H](O)[C@H]2O)cc(O)c1O
